Measured values taken from ChEMBL document CHEMBL3872205, “Design, synthesis and evaluation of novel potent angiotensin II receptor 1 antagonists” (Eur J Med Chem, 2016).

Assays:
[1] = Cmax in Wistar rat brain at 10 mg/kg, po by HPLC analysis; assay type: ADME, organism-based; set-up: dose 10 mg/kg, route oral
Outline: (§1)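 Wistar rats (180 ± 20 g) were dosed orally at 10, 15 or 30 mg/kg. Heart, liver, spleen, lung, kidney and brain were collected at 0–72 h (n = 6 per point). Tissue was rinsed, blotted and homogenized in saline (0.25 g/1 mL), then spun at 10,000 × g. Supernatant was methanol-extracted, dried under nitrogen at 50 °C, reconstituted in methanol and run on C18 HPLC (acetonitrile 60%/water 40%, 1.0 mL/min).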

[2] = AUC (0 to infinity) in Wistar rat plasma at 30 mg/kg, po by HPLC analysis; assay type: ADME, organism-based; set-up: dose 30 mg/kg, route oral, time infinity
Outline: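 Male Wistar rats (180 ± 20 g, n = 6 per group) got one oral dose. Heparinized blood was taken by retro-orbital puncture before dosing and at 0.5–72 h. Plasma was spun at 4000 × g, 4 °C, 10 min, spiked with internal standard and protein-precipitated with acetonitrile. Analysis was reverse-phase C18 HPLC (0.02 mol/L KH2PO4 55%/acetonitrile 45%, 1.0 mL/min). Calibration used 0.1–10 µg/mL, peak-height ratio, weighting concentration^-2.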

[3] = MRT (0 to 72 hrs) in Wistar rat liver at 10 mg/kg, po by HPLC analysis; assay type: ADME, organism-based
Outline: (§2)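 Tissue distribution in male Wistar rats given oral 10, 15 or 30 mg/kg; heart, liver, spleen, lung, kidney and brain collected predose and 0.5–72 h post-dose (n = 6 per time). Tissue rinsed in saline, homogenised 0.25 g/1 mL saline, methanol extraction, dried under nitrogen, reconstituted in methanol. Analysis by reverse-phase C18 HPLC, acetonitrile/water 60:40, 1.0 mL/min, ambient temperature.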

[4] = AUC (0 to 72 hrs) in Wistar rat lung at 15 mg/kg, po by HPLC analysis; assay type: ADME, organism-based; set-up: dose 15 mg/kg, time < 72 hr, route oral; outline: as §1
[5] = system: Rattus norvegicus; assay: Toxicity in rat model assessed as effect on heart rate at 10 to 15 mg/kg, po up to 24 hrs; assay type: organism-based; conditions: in vivo
[6] = AUC (0 to 72 hrs) in Wistar rat brain at 15 mg/kg, po by HPLC analysis; assay type: ADME, organism-based; set-up: dose 15 mg/kg, time < 72 hr, route oral; outline: as §1
[7] = Half life in Wistar rat lung at 15 mg/kg, po by HPLC analysis; assay type: ADME, organism-based; outline: as §2
[8] = Cmax in Wistar rat liver at 30 mg/kg, po by HPLC analysis; assay type: ADME, organism-based; set-up: dose 30 mg/kg, route oral; outline: as §2
[9] = Tmax in Wistar rat plasma at 10 mg/kg, po by HPLC analysis; assay type: ADME, organism-based
Outline: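 Male Wistar rats (180 ± 20 g), 6 per dose group, each given a single oral dose. Blood was drawn by retro-orbital puncture into heparin at predose and at 0.5, 1, 2, 4, 6, 8, 12, 24, 48 and 72 h, then spun at 4000 × g and 4 °C. Plasma with internal standard was acetonitrile-precipitated, filtered and run on reverse-phase C18 HPLC (0.02 mol/L KH2PO4 55% / acetonitrile 45%, 1.0 mL/min). Calibration standards were 0.1–10 µg/mL, fitted by peak-height ratio with 1/conc² weighting.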

[10] = Half life in Wistar rat kidney at 15 mg/kg, po by HPLC analysis; assay type: ADME, organism-based; outline: as §2
[11] = Half life in Wistar rat kidney at 30 mg/kg, po by HPLC analysis; assay type: ADME, organism-based; outline: as §2
[12] = system: Rattus norvegicus; assay: Antihypertensive activity in spontaneous hypertensive rat model assessed as reduction in mean blood pressure at 10 mg/kg, po after 4 hrs; assay type: functional
Outline: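 Male SHRs (250 ± 20 g) were randomized, 6 per group. Compound was suspended in 0.5% sodium carboxymethyl cellulose and given orally; vehicle-only negative control. Mean blood pressure was calculated as (SBP − DBP)/3 + DBP from systolic and diastolic readings over the time course. Data are mean ± SD, with p < 0.05 taken as significant.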

[13] = Half life in Wistar rat brain at 30 mg/kg, po by HPLC analysis; assay type: ADME, organism-based; outline: as §2
[14] = Tmax in Wistar rat liver at 15 mg/kg, po by HPLC analysis; assay type: ADME, organism-based
Outline: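 Male Wistar rats (180 ± 20 g) received a single oral dose of 10, 15 or 30 mg/kg. Tissues were collected at 0, 0.5, 1, 2, 4, 6, 8, 12, 24, 48 and 72 h (n = 6 per point). Samples of 0.25 g were rinsed, then homogenized in saline (0.25 g/1 mL) and centrifuged at 10,000 × g. Supernatant was methanol-extracted, dried under nitrogen at 50 °C and reconstituted in methanol. Analysis was by C18 HPLC (acetonitrile 60% / water 40%, 1.0 mL/min).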

[15] = AUC (0 to 72 hrs) in Wistar rat spleen at 30 mg/kg, po by HPLC analysis; assay type: ADME, organism-based; set-up: dose 30 mg/kg, time < 72 hr, route oral; outline: as §1
[16] = MRT (0 to 72 hrs) in Wistar rat Heart at 30 mg/kg, po by HPLC analysis; assay type: ADME, organism-based; outline: as §2

Which Cmax [1] does the source give for `CCCCC1=NC2(CCCC2)C(=O)N1Cc1ccc2c(ccn2-c2ccccc2-c2nnn[nH]2)c1` here?
The Cmax was 37.2 ng/mL.

And the AUC(0-inf) [2]?
Its AUC(0-inf) is 88800 ng·h/mL.

What about the MRT last [3] of the same compound?
The MRT last was 4.93 h.

And the AUC(0-t) at 72 h [4]?
Its AUC(0-t) at 72 h is 1350 ng·h/mL.

What about the Activity [5] of the same compound?
Its Activity is “Non-Toxic”.

What about the AUC(0-t) at 72 h [6] of the same compound?
The AUC(0-t) at 72 h was 1180 ng·h/mL.

And the half-life [7]?
Its half-life is 2.46 h.

And the Cmax [8]?
The Cmax was 2000 ng/mL.

And the Tmax [9]?
Its Tmax is 5.67 h.

What about the half-life [10] of the same compound?
The half-life was 22.6 h.

And the half-life [11]?
The half-life was 22.4 h.

What about the Activity [12] of the same compound?
The Activity was 28.39 mmHg.

What about the half-life [13] of the same compound?
The half-life was 2.99 h.

What about the Tmax [14] of the same compound?
The Tmax was 2 h.

And the AUC(0-t) at 72 h [15]?
Its AUC(0-t) at 72 h is 18900 ng·h/mL.

And the MRT last [16]?
Its MRT last is 16.2 h.
